Laboratory results from ChEMBL document CHEMBL4373647, “Design, synthesis, and antimicrobial evaluation of 1,4-dihydroindeno[1,2-c]pyrazole tethered carbohydrazide hybrids: exploring their in silico ADMET, ergosterol inhibition and ROS inducing potential” (Medchemcomm, 2019).
Values after ≈ are worked out from the molar mass of the structure shown.

Columns and labels:
Staphylococcus aureus [1] = assay: Ratio of MBC to MIC against Staphylococcus aureus MTCC 96; assay type: functional
Micrococcus luteus [2] = assay: Ratio of MBC to MIC against Micrococcus luteus MTCC 2470; assay type: functional
Micrococcus luteus [3] = assay: Antibacterial activity against Micrococcus luteus MTCC 2470 assessed as inhibition of bacterial growth incubated for 24 hrs by agar well diffusion method; assay type: functional; details: MTCC 2470, 24 h
Summary of the method: (§1)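 Strains from MTCC; inoculum at 0.5 McFarland spread on Mueller-Hinton agar; 6 mm wells loaded with compound over 125–0.97 µg/mL; ciprofloxacin positive control (same range), DMSO negative control. Plates held 24 h at 37 °C; MIC taken as lowest concentration giving a clear inhibition zone. Triplicate runs, mean MIC reported.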

Staphylococcus aureus [4] = assay: Antibacterial activity against Staphylococcus aureus MTCC 96 assessed as inhibition of bacterial growth incubated for 24 hrs by agar well diffusion method; assay type: functional; details: MTCC 96, 24 h; summary of the method: as §1
Staphylococcus aureus [5] = assay: Antibacterial activity against Staphylococcus aureus MLS-16 MTCC 2940 assessed as inhibition of bacterial growth incubated for 24 hrs by agar well diffusion method; assay type: functional; details: MLS-16 MTCC 2940, 24 h; summary of the method: as §1
Bacillus subtilis [6] = assay: Antibacterial activity against Bacillus subtilis MTCC 121 assessed as inhibition of bacterial growth incubated for 24 hrs by agar well diffusion method; assay type: functional; details: MTCC 121, 24 h; summary of the method: as §1
Escherichia coli [7] = assay: Antibacterial activity against Escherichia coli MTCC 739 assessed as inhibition of bacterial growth incubated for 24 hrs by agar well diffusion method; assay type: functional; details: MTCC 739, 24 h; summary of the method: as §1
Pseudomonas aeruginosa [8] = assay: Antibacterial activity against Pseudomonas aeruginosa MTCC 2453 assessed as inhibition of bacterial growth incubated for 24 hrs by agar well diffusion method; assay type: functional; details: MTCC 2453, 24 h; summary of the method: as §1
Raoultella planticola [9] = assay: Antibacterial activity against Klebsiella planticola MTCC 530 assessed as inhibition of bacterial growth incubated for 24 hrs by agar well diffusion method; assay type: functional; details: MTCC 530, 24 h; summary of the method: as §1
Candida albicans [10] = assay: Antifungal activity against Candida albicans MTCC 183 assessed as inhibition of fungal growth incubated for 24 hrs by agar well diffusion method; assay type: functional; details: MTCC 183, 24 h
Summary of the method: (§2)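 Candida strains from MTCC, pre-cultured and spread on Mueller Hinton agar. Wells received compound dissolved in 10% DMSO, 125–0.97 µg/mL; miconazole standard over the same range, DMSO negative control. After 24 h at 37 °C, MIC was read as the lowest concentration giving an inhibition zone. Duplicate experiments, means given.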

Candida albicans [11] = assay: Antifungal activity against Candida albicans MTCC 227 assessed as inhibition of fungal growth incubated for 24 hrs by agar well diffusion method; assay type: functional; details: MTCC 227, 24 h; summary of the method: as §2
Candida albicans [12] = assay: Antifungal activity against Candida albicans MTCC 4748 assessed as inhibition of fungal growth incubated for 24 hrs by agar well diffusion method; assay type: functional; details: MTCC 4748, 24 h; summary of the method: as §2
Candida albicans [13] = assay: Antifungal activity against Candida albicans MTCC 7315 assessed as inhibition of fungal growth incubated for 24 hrs by agar well diffusion method; assay type: functional; details: MTCC 7315, 24 h; summary of the method: as §2
Candida parapsilosis [14] = assay: Antifungal activity against Candida parapsilosis MTCC 1744 assessed as inhibition of fungal growth incubated for 24 hrs by agar well diffusion method; assay type: functional; details: Lodderomyces parapsilosis, MTCC 1744, 24 h; summary of the method: as §2
Staphylococcus aureus [15] = assay: Bactericidal activity against Staphylococcus aureus MLS-16 MTCC 2940 assessed as bacterial killing incubated for 24 hrs; assay type: functional; details: MLS-16 MTCC 2940, 24 h
Summary of the method: (§3)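 Broth tube assay: compound at 0–125 µg/mL in Mueller Hinton broth, overnight culture added to 0.5 McFarland (1.5 × 10^8 cfu/mL), held 24 h at 37 °C. 10 µL from each tube plated on Mueller Hinton agar. MBC is the lowest concentration that kills the strain. Duplicates, means reported.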

Bacillus subtilis [16] = assay: Bactericidal activity against Bacillus subtilis MTCC 121 assessed as bacterial killing incubated for 24 hrs; assay type: functional; details: MTCC 121, 24 h; summary of the method: as §3
Pseudomonas aeruginosa [17] = assay: Bactericidal activity against Pseudomonas aeruginosa MTCC 2453 assessed as bacterial killing incubated for 24 hrs; assay type: functional; details: MTCC 2453, 24 h; summary of the method: as §3
Raoultella planticola [18] = assay: Bactericidal activity against Klebsiella planticola MTCC 530 assessed as bacterial killing incubated for 24 hrs; assay type: functional; details: MTCC 530, 24 h; summary of the method: as §3
MRC5 = assay: Cytotoxicity against human MRC5 cells incubated for 48 hrs by MTT assay; assay type: cell-based; details: MRC5, 48 h
Summary of the method: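 Normal human lung MRC5 cells grown 24 h in 96-well plates, then exposed to a range of compound concentrations for 48 h. MTT (250 µg/mL) added for 2 h, medium replaced by DMSO, absorbance read at 570 nm. Miconazole positive control, DMSO negative control. Triplicates, mean ± S.D.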

Pichia kudriavzevii [19] = assay: Antifungal activity against Candida krusei MTCC 3020 assessed as inhibition of fungal growth incubated for 24 hrs by agar well diffusion method; assay type: functional; details: MTCC 3020, 24 h; summary of the method: as §2
Candida albicans [20] = assay: Fungicidal activity against Candida albicans MTCC 4748 assessed as fungal killing incubated for 24 hrs; assay type: functional; details: MTCC 4748, 24 h
Summary of the method: (§4)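 Compound at 125–0.97 µg/mL in Mueller Hinton broth in microcentrifuge tubes, each Candida strain added, held 24 h at 37 °C. 10 µL of the treated suspension plated on Mueller Hinton agar and incubated a further 24 h at 37 °C. MFC is the lowest concentration that kills the strain. Duplicates, means reported.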

Candida albicans [21] = assay: Fungicidal activity against Candida albicans MTCC 7315 assessed as fungal killing incubated for 24 hrs; assay type: functional; details: MTCC 7315, 24 h; summary of the method: as §4
Candida parapsilosis [22] = assay: Fungicidal activity against Candida parapsilosis MTCC 1744 assessed as fungal killing incubated for 24 hrs; assay type: functional; details: Lodderomyces parapsilosis, MTCC 1744, 24 h; summary of the method: as §4
Nakaseomyces glabratus [23] = assay: Fungicidal activity against Candida glabrata MTCC 3019 assessed as fungal killing incubated for 24 hrs; assay type: functional; details: MTCC 3019, 24 h; summary of the method: as §4
Pichia sporocuriosa [24] = assay: Fungicidal activity against Issatchenkia hanoiensis MTCC 4755 assessed as fungal killing incubated for 24 hrs; assay type: functional; details: MTCC 4755, 24 h; summary of the method: as §4
Staphylococcus aureus [25] = assay: Ratio of MBC to MIC against Staphylococcus aureus MLS-16 MTCC 2940; assay type: functional
Candida albicans [26] = assay: Ratio of MFC to MIC against Candida albicans MTCC 227; assay type: functional
Summary of the method: (§5)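 MIC by agar well diffusion: Candida lawns on Mueller-Hinton agar, wells loaded with compound in 10% DMSO (125–0.97 µg/mL), 24 h at 37 °C, lowest concentration giving an inhibition zone. MFC: compound in Mueller-Hinton broth (125–0.97 µg/mL) with yeast, 24 h at 37 °C, 10 µL plated on agar, lowest killing concentration after 24 h. Ratio is MFC/MIC.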

Candida albicans [27] = assay: Ratio of MFC to MIC against Candida albicans MTCC 3018; assay type: functional; summary of the method: as §5
Candida albicans [28] = assay: Ratio of MFC to MIC against Candida albicans MTCC 7315; assay type: functional; summary of the method: as §5
Candida parapsilosis [29] = assay: Ratio of MFC to MIC against Candida parapsilosis MTCC 1744; assay type: functional; summary of the method: as §5
Nakaseomyces glabratus [30] = assay: Ratio of MFC to MIC against Candida glabrata MTCC 3019; assay type: functional; summary of the method: as §5
Pichia kudriavzevii [31] = assay: Ratio of MFC to MIC against Candida krusei MTCC 3020; assay type: functional; summary of the method: as §5
Pichia sporocuriosa [32] = assay: Ratio of MFC to MIC against Issatchenkia hanoiensis MTCC 4755; assay type: functional; summary of the method: as §5
Escherichia coli [33] = assay: Ratio of MBC to MIC for Escherichia coli MTCC 739; assay type: functional
Pseudomonas aeruginosa [34] = assay: Ratio of MBC to MIC for Pseudomonas aeruginosa MTCC 2453; assay type: functional
Raoultella planticola [35] = assay: Ratio of MBC to MIC for Klebsiella planticola MTCC 530; assay type: functional

## COc1ccc2c(c1)Cc1c(C(=O)N/N=C/c3ccc(O)c(OC)c3)n[nH]c1-2
Staphylococcus aureus [1]
  Ratio: 2
Micrococcus luteus [2]
  Ratio: 2
Micrococcus luteus [3]
  MIC: 3.9 µg/mL (≈ 10.3 µM)
Staphylococcus aureus [4]
  MIC: 3.9 µg/mL (≈ 10.3 µM)
Staphylococcus aureus [5]
  MIC: 3.9 µg/mL (≈ 10.3 µM)
Bacillus subtilis [6]
  MIC: 7.8 µg/mL (≈ 20.6 µM)
Escherichia coli [7]
  MIC: 3.9 µg/mL (≈ 10.3 µM)
Pseudomonas aeruginosa [8]
  MIC: 7.8 µg/mL (≈ 20.6 µM)
Raoultella planticola [9]
  MIC: 3.9 µg/mL (≈ 10.3 µM)
Candida albicans [10]
  MIC: 15.6 µg/mL (≈ 41.2 µM)
Candida albicans [11]
  MIC: 3.9 µg/mL (≈ 10.3 µM)
Candida albicans [12]
  MIC: 7.8 µg/mL (≈ 20.6 µM)
Candida albicans [13]
  MIC: 7.8 µg/mL (≈ 20.6 µM)
Candida parapsilosis [14]
  MIC: 7.8 µg/mL (≈ 20.6 µM)
Staphylococcus aureus [15]
  MBC: 7.8 µg/mL (≈ 20.6 µM)
Bacillus subtilis [16]
  MBC: 15.6 µg/mL (≈ 41.2 µM)
Pseudomonas aeruginosa [17]
  MBC: 15.6 µg/mL (≈ 41.2 µM)
Raoultella planticola [18]
  MBC: 7.8 µg/mL (≈ 20.6 µM)
MRC5
  IC50: 40.8 µg/mL (≈ 108 µM)
Pichia kudriavzevii [19]
  MIC: 7.8 µg/mL (≈ 20.6 µM)
Candida albicans [20]
  MFC: 15.6 µg/mL (≈ 41.2 µM)
Candida albicans [21]
  MFC: 15.6 µg/mL (≈ 41.2 µM)
Candida parapsilosis [22]
  MFC: 15.6 µg/mL (≈ 41.2 µM)
Nakaseomyces glabratus [23]
  MFC: 15.6 µg/mL (≈ 41.2 µM)
Pichia sporocuriosa [24]
  MFC: 31.2 µg/mL (≈ 82.5 µM)
Staphylococcus aureus [25]
  Ratio: 2
Candida albicans [26]
  Ratio: 2
Candida albicans [27]
  Ratio: 2
Candida albicans [28]
  Ratio: 2
Candida parapsilosis [29]
  Ratio: 2
Nakaseomyces glabratus [30]
  Ratio: 2
Pichia kudriavzevii [31]
  Ratio: 2
Pichia sporocuriosa [32]
  Ratio: 2
Escherichia coli [33]
  Ratio: 2
Pseudomonas aeruginosa [34]
  Ratio: 2
Raoultella planticola [35]
  Ratio: 2
